Reference: ChEMBL document CHEMBL1158347, “Substituted quinazolines, part 3. Synthesis, in vitro antitumor activity and molecular modeling study of certain 2-thieno-4(3H)-quinazolinone analogs” (2009)

What was measured:
Assay type in all cases: functional
[1] = Growth inhibition of human renal cancer cells after 48 hrs; conditions: Cancer cell lines
Method in brief: (§1)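 NCI in vitro disease-oriented human tumor cell line screen. Compounds passing a one-dose primary assay (MCF-7, NCI-H460, SF-268; pass = growth of any line reduced to 32% or less) were tested on the 60-line panel over a 5-log dose range. Compounds were dissolved in DMSO, with under 1% DMSO in final dilutions, and tested in duplicate at 6×10^4 cells/ml. Cells were incubated at 37 °C in 5% CO2 for 48 h, then diluted 10-fold in saline and counted with a Coulter counter, with counts corrected for dilution. Controls held PBS/DMSO at identical dilutions. GI50 was reported per line and as subpanel/full-panel mean-graph midpoint.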

[2] = Growth inhibition of human leukemia cells after 48 hrs; conditions: Leukemia cell; method in brief: as §1
[3] = Growth inhibition of human CNS cancer cells after 48 hrs; conditions: Cancer cell lines; method in brief: as §1
NSCLC = assay: Growth inhibition of human NSCLC cells after 48 hrs; method in brief: as §1
[4] = Growth inhibition of human prostate cancer cells after 48 hrs; conditions: Cancer cell lines; method in brief: as §1
[5] = Growth inhibition of human ovarian cancer cells after 48 hrs; conditions: Cancer cell lines; method in brief: as §1
[6] = Growth inhibition of human breast cancer cells after 48 hrs; conditions: Cancer cell lines; method in brief: as §1
[7] = Growth inhibition of human melanoma cells after 48 hrs; conditions: Melanoma cell; method in brief: as §1
[8] = Growth inhibition of human Colon cancer cells after 48 hrs; conditions: Cancer cell lines; method in brief: as §1
UACC-257 = assay: Growth inhibition of human UACC257 cells after 48 hrs; conditions: UACC-257, 48 h; method in brief: as §1
CCRF-CEM = assay: Growth inhibition of human CCRF-CEM cells after 48 hrs; conditions: for CC50: read-out: LC50 (the source's name); method in brief: as §1
RPMI-8226 = assay: Growth inhibition of human RPMI8226 cells after 48 hrs; conditions: RPMI-8226, 48 h; for CC50: read-out: LC50 (the source's name); method in brief: as §1
T47D = assay: Growth inhibition of human T47D cells after 48 hrs; method in brief: as §1
K562 = assay: Growth inhibition of human K562 cells after 48 hrs; conditions: K562, 48 h; method in brief: as §1
MCF7 = assay: Growth inhibition of human MCF7 cells after 48 hrs; conditions: MCF7, 48 h; for CC50: read-out: LC50 (the source's name); method in brief: as §1
SF-539 = assay: Growth inhibition of human SF539 cells after 48 hrs; conditions: SF-539, 48 h; method in brief: as §1
HL-60(TB) = assay: Growth inhibition of human HL-60(TB) cells after 48 hrs; conditions: HL-60, 48 h; for CC50: read-out: LC50 (the source's name)
Method in brief: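 NCI 60-cell-line screen over a 5-log dose range. Compounds were dissolved in DMSO, final DMSO under 1%. Duplicate wells were seeded at 6×10^4 cells/ml, with PBS/DMSO vehicle controls at identical dilutions. Cells were incubated 48 h at 37 °C in humidified 5% CO2, diluted 10-fold in saline, and counted by Coulter counter with dilution correction. GI50 read-out.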

SK-MEL-2 = assay: Growth inhibition of human SK-MEL-2 cells after 48 hrs; conditions: SK-MEL-2, 48 h; method in brief: as §1
[9] = read-out: LC50 (the source's name)

O=c1c2cc(I)ccc2nc(-c2cccs2)n1O
GI50 [1]: 49.8 µM
TGI [1]: > 100 µM
GI50 [2]: 34.3 µM
TGI [2]: > 100 µM
GI50 [3]: 33.2 µM
TGI [3]: 94.4 µM
GI50 (NSCLC): 33.2 µM
TGI (NSCLC): 91.2 µM
GI50 [4]: 39.9 µM
TGI [4]: 98.4 µM
GI50 [5]: 32.1 µM
TGI [5]: 87.9 µM
GI50 [6]: 39.4 µM
TGI [6]: > 100 µM
GI50 [7]: 57.3 µM
TGI [7]: 97.1 µM
GI50 [8]: 45.8 µM
TGI [8]: > 100 µM

O=c1c2cc(I)ccc2nc(-c2cccs2)n1/N=C/c1ccccc1
GI50 [1]: > 100 µM
TGI [1]: > 100 µM
GI50 [2]: 63.4 µM
TGI [2]: > 100 µM
GI50 [3]: > 100 µM
TGI [3]: > 100 µM
GI50 (NSCLC): > 100 µM
TGI (NSCLC): > 100 µM
GI50 [4]: > 100 µM
TGI [4]: > 100 µM
GI50 [5]: > 100 µM
TGI [5]: > 100 µM
GI50 [6]: > 100 µM
TGI [6]: > 100 µM
GI50 [7]: 90.3 µM
TGI [7]: > 100 µM
GI50 [8]: > 100 µM
TGI [8]: > 100 µM

CC(=O)CC(=O)Nn1c(-c2cccs2)nc2ccc(I)cc2c1=O
GI50 [1]: 28.9 µM
TGI [1]: 85.1 µM
GI50 [2]: 38.5 µM
TGI [2]: > 100 µM
GI50 [3]: 27.9 µM
TGI [3]: 89.1 µM
GI50 (NSCLC): 27.5 µM
TGI (NSCLC): 86.4 µM
GI50 [4]: 20.6 µM
TGI [4]: > 100 µM
GI50 [5]: 40.9 µM
TGI [5]: 93.6 µM
GI50 [6]: 24.9 µM
TGI [6]: 82.1 µM
GI50 [7]: 37.7 µM
TGI [7]: 85.3 µM
GI50 [8]: 28.1 µM
TGI [8]: 90.9 µM

O=c1c2cc(I)ccc2nc(-c2cccs2)n1-c1ccc(S(=O)(=O)Nc2nccs2)cc1
GI50 [1]: 34.2 µM
TGI [1]: 84.3 µM
GI50 [2]: 54 µM
TGI [2]: > 100 µM
GI50 [3]: 41.4 µM
TGI [3]: 87.7 µM
GI50 (NSCLC): 38.7 µM
TGI (NSCLC): 89.5 µM
GI50 [4]: 32.9 µM
TGI [4]: > 100 µM
GI50 [5]: 46.5 µM
TGI [5]: > 100 µM
GI50 [6]: 34.8 µM
TGI [6]: 88.3 µM
GI50 [7]: 45.2 µM
TGI [7]: 84.8 µM
GI50 [8]: 44.7 µM
TGI [8]: 94.6 µM

O=c1c2cc(I)ccc2nc(-c2cccs2)n1NC(=S)Nc1ccccc1
GI50 (UACC-257): 17 µM
LC50 (UACC-257): > 100 µM
TGI (UACC-257): 66 µM
GI50 (CCRF-CEM): 21 µM
TGI (CCRF-CEM): 61 µM
CC50 (CCRF-CEM): > 100 µM
GI50 [1]: 32.5 µM
TGI [1]: 84.8 µM
GI50 [2]: 11.5 µM
TGI [2]: 38.5 µM
GI50 [3]: 29.2 µM
TGI [3]: 81.4 µM
GI50 (NSCLC): 24 µM
TGI (NSCLC): 75.2 µM
GI50 [4]: 25.8 µM
TGI [4]: 76.2 µM
GI50 [5]: 21.5 µM
TGI [5]: 77.5 µM
GI50 (RPMI-8226): 19 µM
TGI (RPMI-8226): 52 µM
CC50 (RPMI-8226): > 100 µM
GI50 [6]: 19.4 µM
TGI [6]: 60.3 µM
GI50 [7]: 23.1 µM
TGI [7]: 62.8 µM
GI50 (T47D): 3 µM
LC50 (T47D): > 100 µM
TGI (T47D): 17 µM
GI50 (K562): 0.02 µM
LC50 (concentration killing 50% of cells) (K562): 75 µM
TGI (K562): 10 µM
GI50 [8]: 29.5 µM
TGI [8]: 84 µM
GI50 (MCF7): 29 µM
TGI (MCF7): 88 µM
CC50 (MCF7): > 100 µM
GI50 (SF-539): 34 µM
TGI (SF-539): > 100 µM
CC50 (SF-539; [9]): > 100 µM
GI50 (HL-60(TB)): 1 µM
TGI (HL-60(TB)): 22 µM
CC50 (HL-60(TB)): > 100 µM

CCCCNC(=O)c1cc(I)ccc1NC(=O)c1cccs1
GI50 [1]: > 100 µM
TGI [1]: > 100 µM
GI50 [2]: 83.8 µM
TGI [2]: > 100 µM
GI50 [3]: > 100 µM
TGI [3]: > 100 µM
GI50 (NSCLC): 96 µM
TGI (NSCLC): > 100 µM
GI50 [4]: > 100 µM
TGI [4]: > 100 µM
GI50 [5]: > 100 µM
TGI [5]: > 100 µM
GI50 [6]: > 100 µM
TGI [6]: > 100 µM
GI50 [7]: > 100 µM
TGI [7]: > 100 µM
GI50 [8]: > 100 µM
TGI [8]: > 100 µM

CCSc1nc(-c2cccs2)nc2ccc(I)cc12
GI50 [1]: > 100 µM
TGI [1]: > 100 µM
TGI [2]: > 100 µM
GI50 [3]: > 100 µM
TGI [3]: > 100 µM
GI50 (NSCLC): 84.2 µM
TGI (NSCLC): > 100 µM
GI50 [4]: > 100 µM
TGI [4]: > 100 µM
GI50 [5]: 85.2 µM
TGI [5]: > 100 µM
GI50 [6]: 71.4 µM
TGI [6]: > 100 µM
GI50 [7]: > 100 µM
TGI [7]: > 100 µM
GI50 [8]: 94.6 µM
TGI [8]: > 100 µM

NS(=O)(=O)c1ccc(-n2c(-c3cccs3)nc3ccc(I)cc3c2=O)cc1
GI50 (UACC-257): 0.05 µM
LC50 (UACC-257): > 100 µM
TGI (UACC-257): 19 µM
GI50 (CCRF-CEM): 41 µM
TGI (CCRF-CEM): > 100 µM
CC50 (CCRF-CEM): > 100 µM
GI50 [1]: 24.7 µM
TGI [1]: 64.1 µM
CC50 [1, 9]: 94.1 µM
GI50 [2]: 35.3 µM
TGI [2]: 87.7 µM
GI50 [3]: 30.3 µM
TGI [3]: 73.8 µM
GI50 (NSCLC): 24 µM
TGI (NSCLC): 61.3 µM
GI50 [4]: 22.7 µM
TGI [4]: 58.9 µM
GI50 [5]: 23.5 µM
TGI [5]: 65.1 µM
GI50 (RPMI-8226): 25 µM
TGI (RPMI-8226): 62 µM
CC50 (RPMI-8226): > 100 µM
GI50 [6]: 23.3 µM
TGI [6]: 62.5 µM
GI50 [7]: 17.6 µM
TGI [7]: 43 µM
GI50 (T47D): 19 µM
LC50 (T47D): 99 µM
TGI (T47D): 44 µM
GI50 (K562): 37 µM
LC50 (concentration killing 50% of cells) (K562): > 100 µM
TGI (K562): > 100 µM
GI50 [8]: 24.8 µM
LC50 [8]: 87.1 µM
TGI [8]: 59.3 µM
GI50 (MCF7): 23 µM
TGI (MCF7): 65 µM
CC50 (MCF7): > 100 µM
GI50 (HL-60(TB)): 20 µM
TGI (HL-60(TB)): 64 µM
CC50 (HL-60(TB)): > 100 µM
GI50 (SK-MEL-2): 22 µM
LC50 (SK-MEL-2): > 100 µM
TGI (SK-MEL-2): 48 µM

NNC(=O)COc1nc(-c2cccs2)nc2ccc(I)cc12
GI50 (UACC-257): < 0.01 µM
LC50 (UACC-257): > 100 µM
TGI (UACC-257): > 100 µM
GI50 (CCRF-CEM): 20 µM
TGI (CCRF-CEM): 88 µM
CC50 (CCRF-CEM): > 100 µM
GI50 [1]: 23.1 µM
TGI [1]: 71.1 µM
GI50 [2]: 25.4 µM
TGI [2]: 80.5 µM
GI50 [3]: 20.7 µM
TGI [3]: 62.1 µM
GI50 (NSCLC): 19.4 µM
TGI (NSCLC): 59.6 µM
GI50 [4]: 23.5 µM
TGI [4]: 75.3 µM
GI50 [5]: 22.3 µM
TGI [5]: 72.5 µM
GI50 (RPMI-8226): 16 µM
TGI (RPMI-8226): 39 µM
CC50 (RPMI-8226): 97 µM
GI50 [6]: 18.7 µM
TGI [6]: 64.7 µM
GI50 [7]: 19.4 µM
TGI [7]: 51.1 µM
GI50 (T47D): 2 µM
LC50 (T47D): > 100 µM
TGI (T47D): 22 µM
GI50 (K562): 37 µM
LC50 (concentration killing 50% of cells) (K562): > 100 µM
TGI (K562): > 100 µM
GI50 [8]: 24.3 µM
TGI [8]: 66.9 µM
GI50 (MCF7): 16 µM
TGI (MCF7): 89 µM
CC50 (MCF7): > 100 µM
GI50 (HL-60(TB)): 38 µM
TGI (HL-60(TB)): > 100 µM
CC50 (HL-60(TB)): > 100 µM
GI50 (SK-MEL-2): 25 µM
LC50 (SK-MEL-2): > 100 µM
TGI (SK-MEL-2): 71 µM

O=c1[nH]cc(F)c(=O)[nH]1 [FLUOROURACIL]
TGI [1]: > 100 µM
GI50 [2]: 15.1 µM
TGI [2]: > 100 µM
GI50 [3]: 72.1 µM
TGI [3]: > 100 µM
GI50 (NSCLC): > 100 µM
TGI (NSCLC): > 100 µM
TGI [4]: > 100 µM
TGI [5]: > 100 µM
TGI [6]: > 100 µM
TGI [7]: > 100 µM
GI50 [8]: 8.37 µM
TGI [8]: > 100 µM
